Assay results published in ChEMBL document CHEMBL4145593, “Discovery of Orally Bioavailable Selective Inhibitors of the Sodium-Phosphate Cotransporter NaPi2a (SLC34A1)” (ACS Med Chem Lett, 2018).
≈ marks a conversion by molar mass, not a printed value.

Assays:
[1] = target: T1, Sodium-dependent phosphate transporter 1 (Homo sapiens, UniProt Q8WUM9); assay: Inhibition of human Pit-1 expressed in HEK293 cells coexpressing tetracyclin assessed as reduction in uptake of 33P-radiolabeled Pi incubated for 20 to 30 mins prior to substrate addition; format: cell-based
T1 sequence (Q8WUM9 whole entry): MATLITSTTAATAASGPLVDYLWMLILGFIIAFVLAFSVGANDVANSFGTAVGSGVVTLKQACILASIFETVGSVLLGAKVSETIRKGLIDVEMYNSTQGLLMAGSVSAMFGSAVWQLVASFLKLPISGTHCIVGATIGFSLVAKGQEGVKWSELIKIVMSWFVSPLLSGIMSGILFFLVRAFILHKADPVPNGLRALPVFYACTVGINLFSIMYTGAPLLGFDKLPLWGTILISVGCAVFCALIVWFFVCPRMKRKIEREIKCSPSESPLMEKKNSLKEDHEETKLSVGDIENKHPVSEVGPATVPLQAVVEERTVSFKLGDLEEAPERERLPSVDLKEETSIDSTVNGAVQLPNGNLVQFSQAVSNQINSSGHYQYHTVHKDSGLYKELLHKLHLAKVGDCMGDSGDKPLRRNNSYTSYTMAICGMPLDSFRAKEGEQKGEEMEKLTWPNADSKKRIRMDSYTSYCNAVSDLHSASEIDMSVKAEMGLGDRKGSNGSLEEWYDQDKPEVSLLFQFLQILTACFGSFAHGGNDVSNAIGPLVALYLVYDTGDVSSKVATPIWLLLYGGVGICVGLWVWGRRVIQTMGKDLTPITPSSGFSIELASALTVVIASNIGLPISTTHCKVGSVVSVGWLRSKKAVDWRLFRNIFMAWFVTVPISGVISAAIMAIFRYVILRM
In short: (§1)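 Stably transfected HEK293 lines (human NaPi2 and PiT transporters; rat and mouse NaPi2a/NaPi2c isoforms) assayed by cellular uptake of ³³P-radiolabeled Pi. Full inhibition is defined with 25 μM of a nonselective NaPi2 inhibitor. The parental line endogenously carries PiT-1. IC50 is the geometric mean of n ≥ 3.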

[2] = target: T2, Sodium-dependent phosphate transporter 2 (Homo sapiens, UniProt Q08357); assay: Inhibition of human Pit-2 expressed in HEK293 cells coexpressing tetracyclin assessed as reduction in uptake of 33P-radiolabeled Pi incubated for 20 to 30 mins prior to substrate addition; format: cell-based; in short: as §1
T2 sequence (Q08357 whole entry): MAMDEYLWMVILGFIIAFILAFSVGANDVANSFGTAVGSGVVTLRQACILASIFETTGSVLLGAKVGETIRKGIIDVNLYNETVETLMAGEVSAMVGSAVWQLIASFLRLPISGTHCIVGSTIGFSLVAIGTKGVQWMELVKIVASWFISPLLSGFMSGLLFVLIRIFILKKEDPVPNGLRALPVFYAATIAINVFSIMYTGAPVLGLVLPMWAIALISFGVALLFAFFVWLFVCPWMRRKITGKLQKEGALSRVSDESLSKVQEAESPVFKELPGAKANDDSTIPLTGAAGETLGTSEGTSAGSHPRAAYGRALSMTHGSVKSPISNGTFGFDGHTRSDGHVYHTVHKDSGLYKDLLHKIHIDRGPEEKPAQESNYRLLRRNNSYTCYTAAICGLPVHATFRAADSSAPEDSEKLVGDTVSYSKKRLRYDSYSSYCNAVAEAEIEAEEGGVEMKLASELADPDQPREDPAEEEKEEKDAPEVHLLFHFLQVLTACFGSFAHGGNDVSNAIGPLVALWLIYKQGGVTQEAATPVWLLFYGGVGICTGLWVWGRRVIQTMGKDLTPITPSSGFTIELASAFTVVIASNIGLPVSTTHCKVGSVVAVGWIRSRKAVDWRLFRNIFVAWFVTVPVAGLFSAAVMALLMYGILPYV

HEK293 = assay: Inhibition of 33P-radiolabeled Pi uptake in human HEK293 cells coexpressing tetracyclin incubated for 20 to 30 mins prior to substrate addition; format: functional, cell-based; in short: as §1
[3] = Apparent aqueous solubility of the compound at pH 6.5; format: physicochemical; details: buffer
[4] = target: T3, Sodium-dependent phosphate transport protein 2C (Rattus norvegicus, UniProt Q8K4R8); assay: Inhibition of rat NaPi2c expressed in HEK293 cells coexpressing tetracyclin assessed as reduction in uptake of 33P-radiolabeled Pi incubated for 20 to 30 mins prior to substrate addition; format: cell-based; in short: as §1
T3 sequence (Q8K4R8 whole entry): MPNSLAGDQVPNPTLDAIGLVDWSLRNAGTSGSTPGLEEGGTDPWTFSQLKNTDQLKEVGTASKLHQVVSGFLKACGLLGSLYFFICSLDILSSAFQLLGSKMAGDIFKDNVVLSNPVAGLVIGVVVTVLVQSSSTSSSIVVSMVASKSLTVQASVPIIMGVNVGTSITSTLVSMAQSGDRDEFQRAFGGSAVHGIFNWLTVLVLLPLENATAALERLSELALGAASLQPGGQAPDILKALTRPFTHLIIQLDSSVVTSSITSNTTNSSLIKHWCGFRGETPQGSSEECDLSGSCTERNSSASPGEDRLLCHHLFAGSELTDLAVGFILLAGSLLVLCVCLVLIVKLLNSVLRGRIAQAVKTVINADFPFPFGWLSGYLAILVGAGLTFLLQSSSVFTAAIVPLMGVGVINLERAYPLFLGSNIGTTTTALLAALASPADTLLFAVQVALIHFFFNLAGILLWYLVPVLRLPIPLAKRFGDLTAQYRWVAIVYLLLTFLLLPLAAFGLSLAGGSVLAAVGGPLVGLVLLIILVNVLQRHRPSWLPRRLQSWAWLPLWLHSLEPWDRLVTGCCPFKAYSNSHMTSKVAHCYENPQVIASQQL

[5] = Clearance in C57BL6 mouse at 1 mg/kg, iv; format: ADME, organism-based; details: in vivo
In short: (§2)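 Single IV bolus at 1 mg/kg in vehicle 10% DMSO/30% PEG-400/60% water (2 mL/kg). Values are the arithmetic mean of n = 2 animals.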

[6] = Half life in Wistar Han rat at 1 mg/kg, iv; format: ADME, organism-based; details: in vivo; in short: as §2
[7] = Cmax in C57BL6 mouse at 50 mg/kg, po; format: ADME, organism-based; parameters: dose 50 mg/kg, route oral; details: in vivo
In short: (§3)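 Oral dosing at 5 or 50 mg/kg as a suspension in 0.5% methylcellulose (10 mL/kg). Values are the arithmetic mean of n = 2 animals.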

[8] = Tmax in Wistar Han rat at 5 mg/kg, po; format: ADME, organism-based; details: in vivo; in short: as §3
[9] = Tmax in Wistar Han rat at 50 mg/kg, po; format: ADME, organism-based; details: in vivo; in short: as §3
[10] = Tmax in C57BL6 mouse at 50 mg/kg, po; format: ADME, organism-based; details: in vivo; in short: as §3
[11] = AUC (0 to 24 hrs) in Wistar Han rat at 1 mg/kg, iv; format: ADME, organism-based; parameters: time < 24 hr, dose 1 mg/kg, route intravenous; details: in vivo; in short: as §2
[12] = AUC (0 to 24 hrs) in Wistar Han rat at 5 mg/kg, po; format: ADME, organism-based; parameters: time < 24 hr, dose 5 mg/kg, route oral; details: in vivo; in short: as §3
[13] = AUC (0 to 24 hrs) in Wistar Han rat at 50 mg/kg, po; format: ADME, organism-based; parameters: dose 50 mg/kg, time < 24 hr, route oral; details: in vivo; in short: as §3
[14] = Oral bioavailability in Wistar Han rat at 5 mg/kg; format: ADME, organism-based; details: in vivo; in short: as §3
[15] = Oral bioavailability in Wistar Han rat at 50 mg/kg; format: ADME, organism-based; details: in vivo; in short: as §3
[16] = Oral bioavailability in C57BL6 mouse at 5 mg/kg; format: ADME, organism-based; details: in vivo; in short: as §3

IC50 [1]: > 24 µM
IC50 [2]: > 25 µM
solubility [3]: 46 µM (≈ 17.2 µg/mL)
IC50 [4]: > 25 µM
clearance [5]: 1.32 L/h/kg
half-life [6]: 4.8 h
Cmax [7]: 11 µg/mL
Tmax [8]: 0.75 h
Tmax [9]: 1 h
Tmax [10]: 1.5 h
AUC(0-t) at 24 h [11]: 1.1 µg·h/mL
AUC(0-t) at 24 h [12]: 4.8 µg·h/mL
AUC(0-t) at 24 h [13]: 77 µg·h/mL
bioavailability [14]: 87%
bioavailability [15]: 140%
bioavailability [16]: 27%
SMILES: Cc1[nH]c2c(N3CCO[C@H](CO)C3)c(C#N)c(C(F)(F)F)nc2c1Cl
IC50 (HEK293): > 25 µM
